One assay deals with A2780. In words: In vitro cytotoxicity against A2780 ovarian cells using the sulforhodamine B(SRB) assay. The format is functional, cell-based. Particulars: Homo sapiens. In short, it runs like this:
(§1)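 SRB growth assay. 3000–6000 cells were seeded and attached overnight. Agents were dissolved at 500 μM in water and added in quadruplicate at final 0.05, 0.25, 1, 5 and 25 μM. After 96 h, cells were fixed with cold 10% TCA and stained with 0.4% SRB. A540 was expressed as percent of untreated control and the 50% growth-inhibitory concentration was derived.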

The next assay deals with CH1. In words: In vitro cytotoxicity against CH1 ovarian cells using the sulforhodamine B(SRB) assay. The format is functional, cell-based. As to conditions: Homo sapiens. In short, it runs like this:
as §1

A further assay deals with SK-OV-3. In words: In vitro cytotoxicity against SKOV-3 ovarian cells using the sulforhodamine B(SRB) assay. The format is functional, cell-based. Particulars: Homo sapiens. The procedure, abridged: as §1
Assay [1] addresses Telomerase reverse transcriptase (Homo sapiens, UniProt O14746). In words: Inhibitory activity of telomerase was measured using the TRAP assay. In short, it runs like this:
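Cell-free modified TRAP with extracts from exponentially growing A2780 ovarian carcinoma cells. 0.04 μg protein was incubated with TS primer, dNTPs (50 μM each) and [α-32P]dCTP in TRAP buffer (pH 8.3, 68 mM KCl) ± agent, up to 50 μM final, for 20 min at 25 °C. Then 80 °C for 5 min, CX primer plus Taq, 31 PCR cycles. Products read by gel phosphorimaging/autoradiography or filter scintillation counting. IC50 taken as 50% inhibition relative to controls.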

The structures appear in SMILES notation. pIC50: −log10 of the molar value.

A word on the pIC50: it is the IC50 on a negative log10 scale, so that one unit is a factor of ten. A lower pIC50 goes with a large IC50.

Chain of Telomerase reverse transcriptase (O14746 whole entry): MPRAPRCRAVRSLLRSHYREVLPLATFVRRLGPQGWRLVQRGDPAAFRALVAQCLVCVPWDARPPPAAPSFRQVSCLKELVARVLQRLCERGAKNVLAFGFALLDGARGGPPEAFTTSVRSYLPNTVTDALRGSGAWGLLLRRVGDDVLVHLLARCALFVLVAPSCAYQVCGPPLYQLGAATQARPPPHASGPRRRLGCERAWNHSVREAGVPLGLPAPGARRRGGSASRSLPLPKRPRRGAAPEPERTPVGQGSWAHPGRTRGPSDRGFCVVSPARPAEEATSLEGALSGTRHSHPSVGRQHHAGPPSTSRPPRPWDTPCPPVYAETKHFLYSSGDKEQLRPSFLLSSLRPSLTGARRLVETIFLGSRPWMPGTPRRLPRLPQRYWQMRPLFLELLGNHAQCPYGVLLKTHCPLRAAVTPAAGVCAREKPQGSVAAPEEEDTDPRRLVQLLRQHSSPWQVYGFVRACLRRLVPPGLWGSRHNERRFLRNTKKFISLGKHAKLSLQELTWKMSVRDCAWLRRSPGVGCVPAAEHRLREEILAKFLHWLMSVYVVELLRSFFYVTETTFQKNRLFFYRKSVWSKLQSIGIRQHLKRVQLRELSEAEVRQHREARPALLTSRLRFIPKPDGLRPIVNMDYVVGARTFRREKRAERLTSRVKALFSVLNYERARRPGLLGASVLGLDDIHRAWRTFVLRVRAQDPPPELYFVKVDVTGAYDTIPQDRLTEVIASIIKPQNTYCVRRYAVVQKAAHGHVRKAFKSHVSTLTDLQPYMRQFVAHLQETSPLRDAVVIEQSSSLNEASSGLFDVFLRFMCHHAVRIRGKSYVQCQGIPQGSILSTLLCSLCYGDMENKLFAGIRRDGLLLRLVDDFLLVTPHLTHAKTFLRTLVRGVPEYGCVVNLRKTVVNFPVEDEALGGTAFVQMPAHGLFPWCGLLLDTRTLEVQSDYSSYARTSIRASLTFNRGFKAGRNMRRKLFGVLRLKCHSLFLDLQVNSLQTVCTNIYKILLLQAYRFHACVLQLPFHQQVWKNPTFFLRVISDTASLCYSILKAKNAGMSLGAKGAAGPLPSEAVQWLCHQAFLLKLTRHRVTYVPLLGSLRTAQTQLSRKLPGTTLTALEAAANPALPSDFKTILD

Take `O=C(CCN1CCOCC1)Nc1cccc2c1C(=O)c1c(NC(=O)CCN3CCOCC3)cccc1C2=O`: the pIC50 was under 4.60 in the assay on A2780, 4.67 in the assay with CH1, under 4.60 in the assay on SK-OV-3 and under 4.30 in assay [1].

For `C[N+]1(CCC(=O)Nc2cccc3c2C(=O)c2c(NC(=O)CC[N+]4(C)CCCC4)cccc2C3=O)CCCC1`, the pIC50 in the assay on A2780 is 6.22; in the assay on CH1, 5.77; in the assay with SK-OV-3, 5.30; in assay [1], 5.09.

As to `O=C(CCN1CCCCC1)Nc1cccc2c1C(=O)c1c(NC(=O)CCN3CCCCC3)cccc1C2=O`, the pIC50 in the assay with A2780 is 6.27; with CH1, 5.71; in the assay with SK-OV-3 it was 5.63; in assay [1], 5.43.

Consider `O=C(CCN1CCOCC1)Nc1cccc2c1C(=O)c1cccc(NC(=O)CCN3CCOCC3)c1C2=O`, for which the negative-log IC50 (pIC50) in the assay on A2780 was under 4.60; in the assay on CH1 it was under 4.60; with SK-OV-3, under 4.60; in assay [1], under 4.30.

For `C[N+]1(CCC(=O)Nc2cccc3c2C(=O)c2c(NC(=O)CC[N+]4(C)CCOCC4)cccc2C3=O)CCOCC1`, the pIC50 in the assay with A2780 is 6.29; in the assay with CH1, 6.24; in the assay on SK-OV-3 it was 5.59; in assay [1], 5.00.

With `C[N+](C)(C)CCC(=O)Nc1ccc2c(c1)C(=O)c1cc(NC(=O)CC[N+](C)(C)C)ccc1C2=O`, the pIC50 in the assay with A2780 was 6.36; in the assay on CH1, 5.89; in the assay on SK-OV-3 it was 5.40; in assay [1], 4.84.

For `O=C(CCN1CCCCC1)Nc1cccc2c1C(=O)c1cccc(NC(=O)CCN3CCCCC3)c1C2=O`, the pIC50 is 6.36 with A2780, 6.38 in the assay on CH1, 6.09 in the assay on SK-OV-3 and 5.64 in assay [1].

For the compound `C[N+]1(CCC(=O)Nc2ccc3c(c2)C(=O)c2cc(NC(=O)CC[N+]4(C)CCOCC4)ccc2C3=O)CCOCC1`, the pIC50 in the assay with A2780 was 6.28; with CH1, 5.96; in the assay on SK-OV-3 it was 5.53; in assay [1], 4.78.

Turning to `CC[N+](C)(CC)CCC(=O)Nc1cccc2c1C(=O)c1c(NC(=O)CC[N+](C)(CC)CC)cccc1C2=O`, the pIC50 was 6.26 with A2780, 5.78 in the assay with CH1, 5.34 in the assay on SK-OV-3 and 5.12 in assay [1].

`C[N+](C)(C)CCC(=O)Nc1cccc2c1C(=O)c1cccc(NC(=O)CC[N+](C)(C)C)c1C2=O`: the pIC50 is 5.77 in the assay with A2780, 5.76 in the assay with CH1, 5.24 with SK-OV-3 and 4.88 in assay [1].

For `CCN(CC)CCC(=O)Nc1cccc2c1C(=O)c1c(NC(=O)CCN(CC)CC)cccc1C2=O`, the pIC50 in the assay with A2780 was 6.19; in the assay with CH1 it was 5.28; in the assay with SK-OV-3 it was 5.28; in assay [1], 5.38.

For `C[N+]1(CCC(=O)Nc2ccc3c(c2)C(=O)c2cc(NC(=O)CC[N+]4(C)CCCC4)ccc2C3=O)CCCC1`, the pIC50 with A2780 is 6.32; with CH1 it was 5.80; in the assay with SK-OV-3 it was 5.33; in assay [1], 4.80.

As to `C[N+]1(CCC(=O)Nc2ccc3c(c2)C(=O)c2cc(NC(=O)CC[N+]4(C)CCCCC4)ccc2C3=O)CCCCC1`, the pIC50 in the assay on A2780 is 6.74; in the assay on CH1 it was 5.98; in the assay on SK-OV-3, 5.66; in assay [1] it was 5.11.

Turning to `O=C(CCN1CCCC1)Nc1ccc2c(c1)C(=O)c1ccc(NC(=O)CCN3CCCC3)cc1C2=O`, the pIC50 was 4.41 in the assay on A2780, 4.31 in the assay on CH1, 4.42 in the assay on SK-OV-3 and 5.74 in assay [1].

Take `C[N+]1(CCC(=O)Nc2cccc3c2C(=O)c2cccc(NC(=O)CC[N+]4(C)CCCC4)c2C3=O)CCCC1`: the pIC50 was 5.66 in the assay with A2780, 5.65 with CH1, 5.00 with SK-OV-3 and 5.06 in assay [1].

For the compound `CCN(CC)CCC(=O)Nc1ccc2c(c1)C(=O)c1ccc(NC(=O)CCN(CC)CC)cc1C2=O`, the negative logarithm of the IC50 (pIC50) with A2780 is 5.63; in the assay on CH1, 5.50; in the assay with SK-OV-3, 5.50; in assay [1], 5.46.

On to `CN(C)CCC(=O)Nc1cccc2c1C(=O)c1cccc(NC(=O)CCN(C)C)c1C2=O`, for which the pIC50 is 6.46 in the assay on A2780, 6.43 in the assay on CH1, 6.21 with SK-OV-3 and 5.89 in assay [1].

`C[N+](C)(C)CCC(=O)Nc1cccc2c1C(=O)c1c(NC(=O)CC[N+](C)(C)C)cccc1C2=O`: the pIC50 was 6.28 in the assay with A2780, 5.85 in the assay on CH1, 5.66 with SK-OV-3 and 5.36 in assay [1].

For the compound `CC[N+](C)(CC)CCC(=O)Nc1ccc2c(c1)C(=O)c1cc(NC(=O)CC[N+](C)(CC)CC)ccc1C2=O`, the pIC50 in the assay with A2780 was 6.48; in the assay with CH1, 5.95; with SK-OV-3, 5.70; in assay [1], under 4.70.

In the case of `O=C(CCN1CCCCC1)Nc1ccc2c(c1)C(=O)c1cc(NC(=O)CCN3CCCCC3)ccc1C2=O`, the pIC50 in the assay on A2780 was 6.32; in the assay on CH1 it was 5.50; in the assay with SK-OV-3, 5.43; in assay [1], 5.51.

On to `CN(C)CCC(=O)Nc1ccc2c(c1)C(=O)c1cc(NC(=O)CCN(C)C)ccc1C2=O`, for which the pIC50 in the assay on A2780 was 5.68; with CH1 it was 5.36; in the assay with SK-OV-3, 5.38; in assay [1], 5.33.

For the compound `CCN(CC)CCC(=O)Nc1ccc2c(c1)C(=O)c1cc(NC(=O)CCN(CC)CC)ccc1C2=O`, the pIC50 in the assay on A2780 was 5.68; in the assay with CH1, 5.34; in the assay with SK-OV-3 it was 5.14; in assay [1], 5.37.

On to `O=C(CCN1CCOCC1)Nc1ccc2c(c1)C(=O)c1cc(NC(=O)CCN3CCOCC3)ccc1C2=O`, for which the pIC50 is 5.28 in the assay on A2780, 5.12 with CH1, under 4.00 in the assay with SK-OV-3 and under 4.30 in assay [1].

(Values after ChEMBL document CHEMBL1131409, “Human telomerase inhibition by regioisomeric disubstituted amidoanthracene-9,10-diones” (J Med Chem, 1998).)
